Values after ≈ are worked out from the molar mass of the structure shown. Active and inactive are the calls of the source. The rule behind the calls is not given here.
Experiments:
[1] = molecular target: Fatty acid synthase (Homo sapiens) (UniProt P49327); assay: Inhibition of FASN in human PC9 cells harboring FASN expression and EGFR delE746-A750 mutant assessed as disruption of AKT/FASN positive feedback loop by measuring reduction in phosphorylated AKT expression at 5 uM after 48 hrs by Western immunoblot based densitometric assay relative to control; type: cell-based
Chain of Fatty acid synthase (Homo sapiens) (P49327 whole entry, looked up): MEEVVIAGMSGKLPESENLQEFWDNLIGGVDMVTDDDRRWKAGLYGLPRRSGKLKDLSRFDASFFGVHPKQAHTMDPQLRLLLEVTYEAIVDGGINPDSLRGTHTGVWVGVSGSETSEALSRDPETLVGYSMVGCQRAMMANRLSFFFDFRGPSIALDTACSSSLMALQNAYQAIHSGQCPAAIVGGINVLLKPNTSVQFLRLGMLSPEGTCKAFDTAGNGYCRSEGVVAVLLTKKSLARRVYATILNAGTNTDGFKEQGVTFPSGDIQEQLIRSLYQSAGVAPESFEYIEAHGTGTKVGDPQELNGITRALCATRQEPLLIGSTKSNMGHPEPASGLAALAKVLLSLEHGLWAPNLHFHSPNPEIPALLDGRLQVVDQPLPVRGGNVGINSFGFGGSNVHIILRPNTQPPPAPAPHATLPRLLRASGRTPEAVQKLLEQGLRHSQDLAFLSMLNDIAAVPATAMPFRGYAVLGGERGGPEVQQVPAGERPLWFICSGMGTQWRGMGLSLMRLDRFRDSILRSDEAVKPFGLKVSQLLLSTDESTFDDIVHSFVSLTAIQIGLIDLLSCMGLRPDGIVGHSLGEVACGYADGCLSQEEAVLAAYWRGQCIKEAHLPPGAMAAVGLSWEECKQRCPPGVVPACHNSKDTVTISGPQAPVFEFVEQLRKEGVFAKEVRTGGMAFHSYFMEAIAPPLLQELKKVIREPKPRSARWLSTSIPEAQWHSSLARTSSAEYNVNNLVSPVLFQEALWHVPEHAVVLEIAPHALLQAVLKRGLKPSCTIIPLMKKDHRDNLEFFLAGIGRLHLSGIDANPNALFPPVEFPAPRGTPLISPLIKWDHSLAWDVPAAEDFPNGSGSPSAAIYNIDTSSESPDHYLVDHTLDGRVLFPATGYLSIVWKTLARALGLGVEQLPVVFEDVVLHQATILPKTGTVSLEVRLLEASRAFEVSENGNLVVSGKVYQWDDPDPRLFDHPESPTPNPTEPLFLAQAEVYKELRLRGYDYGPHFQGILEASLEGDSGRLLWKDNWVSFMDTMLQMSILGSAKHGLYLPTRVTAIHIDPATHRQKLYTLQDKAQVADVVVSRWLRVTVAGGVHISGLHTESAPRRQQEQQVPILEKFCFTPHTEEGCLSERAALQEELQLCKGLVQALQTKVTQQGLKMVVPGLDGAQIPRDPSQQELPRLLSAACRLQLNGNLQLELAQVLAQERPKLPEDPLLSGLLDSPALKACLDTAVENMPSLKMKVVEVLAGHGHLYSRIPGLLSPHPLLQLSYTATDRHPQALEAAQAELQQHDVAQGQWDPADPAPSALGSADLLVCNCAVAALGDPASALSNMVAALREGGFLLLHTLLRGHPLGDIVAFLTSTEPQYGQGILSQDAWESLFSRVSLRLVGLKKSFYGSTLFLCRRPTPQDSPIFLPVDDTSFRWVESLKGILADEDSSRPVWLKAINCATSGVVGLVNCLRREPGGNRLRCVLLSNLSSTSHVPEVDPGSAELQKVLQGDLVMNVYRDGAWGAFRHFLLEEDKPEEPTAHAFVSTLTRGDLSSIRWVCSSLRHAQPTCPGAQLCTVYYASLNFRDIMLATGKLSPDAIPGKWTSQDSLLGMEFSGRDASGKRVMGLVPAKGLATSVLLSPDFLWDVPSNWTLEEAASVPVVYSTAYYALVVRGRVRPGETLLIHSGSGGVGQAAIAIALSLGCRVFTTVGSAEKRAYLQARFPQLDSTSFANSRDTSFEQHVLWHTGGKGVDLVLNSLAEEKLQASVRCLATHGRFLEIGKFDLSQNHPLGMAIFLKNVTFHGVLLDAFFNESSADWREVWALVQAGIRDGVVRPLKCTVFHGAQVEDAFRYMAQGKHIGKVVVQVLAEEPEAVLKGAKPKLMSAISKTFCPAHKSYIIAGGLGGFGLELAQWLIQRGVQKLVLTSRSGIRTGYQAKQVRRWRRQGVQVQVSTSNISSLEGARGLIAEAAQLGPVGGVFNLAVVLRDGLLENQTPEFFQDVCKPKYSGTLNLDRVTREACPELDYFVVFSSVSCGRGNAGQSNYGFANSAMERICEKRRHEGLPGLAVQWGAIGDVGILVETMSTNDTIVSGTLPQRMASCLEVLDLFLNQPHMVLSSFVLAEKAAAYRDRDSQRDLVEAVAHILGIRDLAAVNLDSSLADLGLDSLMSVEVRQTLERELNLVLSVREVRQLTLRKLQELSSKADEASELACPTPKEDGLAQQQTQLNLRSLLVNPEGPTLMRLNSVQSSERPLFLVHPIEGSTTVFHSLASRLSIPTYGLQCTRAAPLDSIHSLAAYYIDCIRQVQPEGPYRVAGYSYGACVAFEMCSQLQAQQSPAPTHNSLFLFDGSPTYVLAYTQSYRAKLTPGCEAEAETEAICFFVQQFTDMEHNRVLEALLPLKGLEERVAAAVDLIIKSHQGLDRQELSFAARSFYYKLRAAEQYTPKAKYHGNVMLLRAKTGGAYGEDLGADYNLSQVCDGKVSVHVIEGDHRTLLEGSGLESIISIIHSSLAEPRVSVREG
In short: (§1)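 PC-9 or H1703 cells were seeded at 8 × 10^5 per 100 mm dish and treated for 48 h at 1 or 5 µM (or 5, 50 and 100 µM). RIPA lysates were BCA-quantified and run on 8% SDS-PAGE, then transferred to PVDF. Blots were probed for FASN, AKT, phospho-AKT S473 and GAPDH and detected by ECL. Bands were quantified by densitometry and normalised to vehicle control.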

PC-9 [2] = assay: Antiproliferative activity against human PC9 cells harboring FASN expression and EGFR delE746-A750 mutant assessed as reduction in cell viability after 72 hrs by MTS assay; type: functional, cell-based; settings: PC-9, 72 h
In short: (§2)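 ATCC-sourced cells. H1299, H1650, H1703 and PC-9 were grown in RPMI 1640 with 10% FBS. A549 was grown in high-glucose DMEM with 10% FBS and 1 mM pyruvate. SAEC was grown in BEGM. Cells were seeded at 3 × 10^3 per well (H1650 3.5 × 10^3) and left to attach overnight. Serial dilutions from DMSO stocks were added, 0.1% DMSO final, for 72 h at 37 °C, 5% CO2. Medium was replaced, MTS added, and A490 read after 2 h. IC50 was taken from % viability versus log concentration, 3 experiments.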

[3] = Selectivity index, ratio of IC50 for human SAE cells lacking FASN expression to IC50 for human A549 cells expressing FASN
In short: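 The ratio IC50(SAEC)/IC50(NSCLC line) was calculated from 72 h MTS viability IC50 values.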

[4] = molecular target: Fatty acid synthase (Homo sapiens) (UniProt P49327); assay: Inhibition of FASN in human NCI-H1703 cells expressing FASN assessed as disruption of AKT/FASN positive feedback loop by measuring decrease in phosphorylated AKT expression at 5 uM after 48 hrs by Western immunoblot based densitometric assay relative to control; type: cell-based; in short: as §1
[5] = molecular target: Fatty acid synthase (Homo sapiens) (UniProt P49327); assay: (§3) Inhibition of FASN in human PC9 cells harboring FASN expression and EGFR delE746-A750 mutant assessed as disruption of AKT/FASN positive feedback loop by measuring reduction in AKT expression at 1 uM after 48 hrs by Western immunoblot based densitometric assay relative to control; type: cell-based; in short: as §1
[6] = molecular target: Fatty acid synthase (Homo sapiens) (UniProt P49327); assay: Inhibition of FASN in human NCI-H1703 cells expressing FASN assessed as disruption of AKT/FASN positive feedback loop by measuring decrease in FASN expression at 1 uM after 48 hrs in presence of exogenous lipid concentrate by Western immunoblot based densitometric assay relative to control; type: cell-based
In short: (§4)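 PC-9 (2 µM) or H1703 (1 µM) cells were treated with compound, with or without lipid concentrate (1% v/v per figure legend), for 48 h. Cells were lysed in RIPA buffer and lysates run on SDS-PAGE western blots for FASN, AKT, phospho-AKT S473 and GAPDH. Bands were quantified by densitometry and normalised to untreated control.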

A549 = assay: Antiproliferative activity against human A549 cells expressing FASN assessed as reduction in cell viability after 72 hrs by MTS assay; type: functional, cell-based; settings: A549, 72 h; in short: as §2
[7] = molecular target: Fatty acid synthase (Homo sapiens) (UniProt P49327); assay: as §3, with “FASN” for “reduction in AKT”, “2” for “1”, “hrs in presence of exogenous lipid concentrate” for “hrs”; type: cell-based; in short: as §4
[8] = molecular target: Fatty acid synthase (Homo sapiens) (UniProt P49327); assay: as §3, with “ratio of phosphoAKT/AKT” for “reduction in AKT”, “2” for “1”, “hrs in presence of exogenous lipid concentrate” for “hrs”; type: cell-based; in short: as §4
NCI-H1703 = assay: Antiproliferative activity against human NCI-H1703 cells expressing FASN assessed as growth inhibition at 25 uM after 72 hrs by MTS assay relative to control; type: functional; settings: NCI-H1703, 72 h
In short: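 H1703 cells were treated with a single 25 µM concentration for 72 h. Viability was measured by MTS at 490 nm, with 0.1% DMSO and media-only correction, relative to untreated control. Mean ± SD of n = 3 independent determinations, unpaired t test against control.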

PC-9 [9] = assay: Antiproliferative activity against human PC9 cells harboring FASN expression and EGFR delE746-A750 mutant assessed as cell viability at 2 uM after 72 hrs in presence of exogenous lipid concentrate by MTS assay; type: functional, cell-based
In short: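 Cells were treated as in the MTS viability assay. After 6 h, chemically defined lipid concentrate was added to 2% v/v final. Incubation continued for a further 72 h, then viability was read by MTS at 490 nm. Cells were treated at 2 µM (PC-9) or 1 µM (H1703). Mean ± SD, n = 3, compared with compound alone.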

[10] = molecular target: Fatty acid synthase (Homo sapiens) (UniProt P49327); assay: Inhibition of FASN in human NCI-H1703 cells expressing FASN assessed as disruption of AKT/FASN positive feedback loop by measuring decrease in FASN expression at 5 uM after 48 hrs by Western immunoblot based densitometric assay relative to control; type: cell-based; in short: as §1
[11] = Selectivity index, ratio of IC50 for human SAE cells lacking FASN expression to IC50 for human NCI-H1650 cells expressing FASN
In short: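 Index is the SAEC IC50 divided by the IC50 in the FASN-expressing NSCLC line. IC50s came from MTS viability after 72 h exposure at 37 °C, 5% CO2, DMSO 0.1% v/v. Absorbance was read at 490 nm after 2 h. The fit was % viability against log concentration, with 4 technical repeats and 3 independent experiments. NSCLC lines were grown in RPMI/10% FBS; SAEC in BEGM.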

[12] = molecular target: Fatty acid synthase (Homo sapiens) (UniProt P49327); assay: Inhibition of FASN in human NCI-H1703 cells expressing FASN assessed as disruption of AKT/FASN positive feedback loop by measuring decrease in AKT expression at 5 uM after 48 hrs by Western immunoblot based densitometric assay relative to control; type: cell-based; in short: as §1
[13] = Kinetic solubility of the compound in universal buffer at pH 7.4 measured at 25 degC after 24 hrs by UV/Visible spectroscopic analysis; type: physicochemical; settings: read-out: Kinetic_solubility
[14] = Cytotoxicity against human SAE cells lacking FASN expression assessed as reduction in cell viability after 72 hrs by MTS assay; type: cell-based; in short: as §2
NCI-H1299 = assay: Antiproliferative activity against human NCI-H1299 cells expressing FASN assessed as reduction in cell viability after 72 hrs by MTS assay; type: functional, cell-based; settings: NCI-H1299, 72 h; in short: as §2
[15] = molecular target: Fatty acid synthase (Homo sapiens) (UniProt P49327); assay: Inhibition of FASN in human PC9 cells harboring FASN expression and EGFR delE746-A750 mutant assessed as disruption of AKT/FASN positive feedback loop by measuring decrease in FASN expression after 48 hrs by Western immunoblot assay; type: cell-based; in short: as §1
[16] = molecular target: Fatty acid synthase (Homo sapiens) (UniProt P49327); assay: Inhibition of FASN in human PC9 cells harboring FASN expression and EGFR delE746-A750 mutant assessed as disruption of AKT/FASN positive feedback loop by measuring reduction in phosphorylated AKT expression at 1 uM after 48 hrs by Western immunoblot based densitometric assay relative to control; type: cell-based; in short: as §1

Compound | Ratio [1] | IC50 (PC-9 [2]) | Ratio IC50 [3] | Ratio [4] | Ratio [5] | Ratio [6] | IC50 (A549) | Ratio [7] | Ratio [8] | inhibition at 25 µM (NCI-H1703) | inhibition (PC-9 [9]) | Ratio [10] | Ratio IC50 [11] | Ratio [12] | solubility kinetic at 24 h [13] | IC50 [14] | IC50 (NCI-H1299) | inhibition [15] | Ratio [16]
O=C(Oc1ccc(/C=C/c2ccc(OC(=O)c3cc(O)c(O)c(O)c3)cc2)cc1)c1cc(O)c(O)c(O)c1 | 0.2 | 2.3 µM | 2.4 | 0.001 | 1.04 | 0.74 | 2.1 µM | 0.55 | 0.57 | > 50% | inactive | 0.04 | 2 | 0.01 | 2.5 µM (≈ 1.29 µg/mL) | 5 µM | 3.3 µM | Dose-dependent effect | 0.88
O=C(Oc1ccc(/C=C/c2cccc(OC(=O)c3cc(O)c(O)c(O)c3)c2)cc1)c1cc(O)c(O)c(O)c1 | 0.29 | 5 µM | 3 | 0.04 | 0.58 | 1.64 | 2.3 µM | 0.62 | 0.87 | > 50% | inactive | 0.08 | 0.5 | 0.11 | 6 µM (≈ 3.1 µg/mL) | 6.8 µM | 3.1 µM | Dose-dependent effect | 0.53
